Consider three compounds from PMC2717697 (The Journal of General Physiology, 2009).

What all share (type): cell-based
The subject of experiment [1] is WT and E363Q CNGA1 channels. The note with it: fit of Eq. 1 to G-V relations 10 to 200 mV, WT and E363Q together.
In experiment [2] the target is T1, E363Q mutant CNGA1 channel (Bos taurus, UniProt Q00194, E363Q).
T1 sequence (Q00194 1-690 E363Q): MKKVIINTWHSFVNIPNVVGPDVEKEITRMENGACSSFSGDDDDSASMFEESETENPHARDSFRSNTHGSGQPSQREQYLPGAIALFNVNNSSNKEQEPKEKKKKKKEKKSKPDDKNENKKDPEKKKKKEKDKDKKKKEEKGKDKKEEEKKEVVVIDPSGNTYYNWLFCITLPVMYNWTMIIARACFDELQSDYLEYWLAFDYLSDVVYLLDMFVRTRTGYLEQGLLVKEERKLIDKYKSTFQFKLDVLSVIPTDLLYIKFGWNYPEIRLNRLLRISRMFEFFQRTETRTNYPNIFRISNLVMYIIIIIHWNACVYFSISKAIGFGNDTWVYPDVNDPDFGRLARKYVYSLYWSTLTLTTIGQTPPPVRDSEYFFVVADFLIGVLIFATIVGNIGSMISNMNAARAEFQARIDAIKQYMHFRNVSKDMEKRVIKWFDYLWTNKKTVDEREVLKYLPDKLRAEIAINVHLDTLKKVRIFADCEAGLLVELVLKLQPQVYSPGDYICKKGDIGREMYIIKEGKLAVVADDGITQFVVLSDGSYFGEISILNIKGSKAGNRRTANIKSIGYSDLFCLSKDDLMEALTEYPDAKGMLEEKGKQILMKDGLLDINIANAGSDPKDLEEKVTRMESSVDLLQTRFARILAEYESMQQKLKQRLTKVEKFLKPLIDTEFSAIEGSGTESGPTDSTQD

The target in another experiment is T2, wild-type CNGA1 channels (Bos taurus, UniProt Q00194).
T2 sequence (Q00194 1-690): T1 sequence (Q00194 1-690 E363Q) with Q363E

For experiment [3], the target named is T3, T389A mutant CNGA1 channel (Bos taurus, UniProt Q00194, T389A).
T3 sequence (Q00194 1-690 T389A): T1 sequence (Q00194 1-690 E363Q) with Q363E, T389A
In words: Voltage-dependent block by intracellular PhTx, T389A. In a few lines: (§1)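 WT or mutant CNGA1 cRNA was injected into collagenase-defolliculated Xenopus oocytes. […] I-V curves were taken from −80 mV holding with steps of −200 to 200 mV in 10-mV increments. No-cGMP currents were subtracted as background. Recordings were made with or without 10 µM intracellular PhTx, and fraction unblocked (I/Io) was reported as mean ± SEM, n = 4–6.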

For experiment [4], the target named is T4, V384A mutant CNGA1 channel (Bos taurus, UniProt Q00194, V384A).
T4 sequence (Q00194 1-690 V384A): T1 sequence (Q00194 1-690 E363Q) with Q363E, V384A
The experiment is described as follows: Voltage-dependent block by intracellular PhTx, V384A. In a few lines:
as §1

Experiment [5] deals with T5, I386A mutant CNGA1 channel (Bos taurus, UniProt Q00194, I386A).
T5 sequence (Q00194 1-690 I386A): T1 sequence (Q00194 1-690 E363Q) with Q363E, I386A
The experiment is described as follows: Voltage-dependent block by intracellular PhTx, I386A. The procedure, abridged:
as §1

Experiment [6] concerns the target T6, I390A mutant CNGA1 channel (Bos taurus, UniProt Q00194, I390A).
T6 sequence (Q00194 1-690 I390A): T1 sequence (Q00194 1-690 E363Q) with Q363E, I390A
The experiment is described as follows: Voltage-dependent block by intracellular PhTx, I390A. The procedure, abridged: as §1

Experiment [7] addresses T7, F387A mutant CNGA1 channel (Bos taurus, UniProt Q00194, F387A).
T7 sequence (Q00194 1-690 F387A): T1 sequence (Q00194 1-690 E363Q) with Q363E, F387A
The experiment is described as follows: Voltage-dependent block by intracellular PhTx, F387A. The procedure, abridged: as §1

Experiment [8] deals with T8, wild-type (WT) CNGA1 channel (Bos taurus, UniProt Q00194).
T8 sequence (Q00194 1-690): T1 sequence (Q00194 1-690 E363Q) with Q363E
In words: Voltage-dependent block by intracellular PhTx, wild type. The procedure, abridged: as §1

Experiment [9] deals with T1, E363Q mutant CNGA1 channel. In words: Block of E363Q single-channel currents by extracellular Mg^2+. In a few lines:
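Xenopus laevis oocytes were collagenase-defolliculated, cRNA-injected, and kept at 18°C. […] E363Q single-channel currents were recorded at 120 or −120 mV with or without 0.1 mM extracellular Mg2+, one patch per trace. Filtering was 1 kHz and sampling 10 kHz. Amplitudes are mean ± SEM, n = 5–20.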

Setting [10] is: read-out: appKd, Boltzmann fit of I/Io at 10 µM intracellular PhTx.
The mark [11] stands for this setting: valence of block, Boltzmann fit.

Positions count from the first letter of the chain named.

As to `Nc1nc2c(ncn2[C@@H]2O[C@@H]3COP(=O)(O)O[C@H]3[C@H]2O)c(=O)[nH]1` [cGMP, cyclic GMP], the “Hill coefficient (n)” value is 1.44 ± 0.06 in experiment [1]; 1.44 ± 0.01 in experiment [2] (common to 40 and 200 mV); 1.48 ± 0.03 on wild-type CNGA1 channels (common to −200 and 200 mV). For the same compound, in experiment [1] (read-out: KL), the Kd was found to be 78 ± 4 µM. Moreover, the “valence factor of KL” value is recorded as −0.1 in experiment [2] and 0.04 on wild-type CNGA1 channels. The “variation of KL” value at wild-type CNGA1 channels (over 400 mV (−200 to 200 mV)) is “twofold”.

Regarding philanthotoxin [PhTx], the Kd in experiment [3] (setting [10]) came to 1.6 µM; in experiment [4] (setting [10]) it was 3.5 µM; in experiment [5] (setting [10]) it was 0.83 µM; in [6] (setting [10]), 1.2 µM; in experiment [7] (setting [10]), 52 µM; in [8] (setting [10]), 1.6 µM. For the same compound, the Z in [3] (setting [11]) was 2.25 ± 0.06; in [4] (setting [11]), 2.81 ± 0.09; in experiment [5] (setting [11]) it was 2.55 ± 0.07; in experiment [6] (setting [11]), 2.67 ± 0.08; in [7] (setting [11]) it was 0.96 ± 0.02; in experiment [8] (setting [11]), 2.48 ± 0.07.

As a reminder, the Ki is a dissociation constant, usually derived from enzyme kinetics or from competition with a known ligand. With `[Mg+2]` [Mg^2+], the Ki in [9] (read-out: estimated Ki, −120 mV, estimated from 37% reduction at 100 µM) is 170 µM. In addition, the “reduction of single-channel current amplitude” value in [9] (−120 mV, 100 µM external Mg^2+) was determined as 37%.
